Data: ChEMBL document CHEMBL3124843, “Synthesis, cytostatic, antimicrobial, and anti-HCV activity of 6-substituted 7-(het)aryl-7-deazapurine ribonucleosides” (J Med Chem, 2014)
Active and inactive are the calls of the source. No rule for the calls is given here.

Tests used:
HL-60 = test: Antiproliferative activity against human HL60 cells after 72 hrs by XTT assay; assay type: functional, cell-based; settings: HL-60, 72 h
In short: (§1)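 Antiproliferative test on HL-60 promyelocytic leukemia and HeLa S3 cervical carcinoma cells growing in liquid suspension.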

CCRF-CEM = test: Cytostatic activity against human CCRF-CEM cells after 72 hrs by MTT assay; assay type: functional, cell-based
In short: (§2)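 IC50 is the concentration that cuts cell growth by 50%, read by quantitative metabolic MTT staining after a 3-day treatment. The resistant sublines were made by raising the concentration of the cytotoxic drug step by step. CEM-DNR-bulk (daunorubicin-selected) stably overexpresses mrp-1. K562-TAX (paclitaxel-selected) expresses only mdr-1. HCT116p53−/− carries null p53 alleles. BJ and MRC-5 are nonmalignant fibroblasts.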

Hepatitis C virus [1] = test: Antiviral activity against Hepatitis C virus subtype 2a infected in human HuH7 cells; assay type: functional, organism-based, Hepacivirus hominis; settings: genotype 2a, Huh-7
K562 [2] = test: Cytostatic activity against paclitaxel-resistant human K562 cells after 72 hrs by MTT assay; assay type: functional, cell-based; settings: K562, 72 h; in short: as §2
[3] = Cytotoxicity against human HuH7 cells infected with Hepatitis C virus subtype 2a; assay type: cell-based, Huh-7
BJ = test: Cytostatic activity against human BJ cells after 72 hrs by MTT assay; assay type: ADME, cell-based; in short: as §2
[4] = tested on: Staphylococcus haemolyticus; test: Antibacterial activity against methicillin-resistant Staphylococcus haemolyticus A/16568 after 24 hrs; assay type: functional, organism-based
Pseudomonas aeruginosa [5] = test: Antibacterial activity against Pseudomonas aeruginosa CCM 3955 after 24 hrs; assay type: functional, organism-based
Hepatitis C virus [6] = test: Antiviral activity against Hepatitis C virus subtype 1b infected in human HuH7 cells; assay type: functional, organism-based, Hepacivirus hominis; settings: genotype 1b, Huh-7
Candida tropicalis = test: Antifungal activity against Candida tropicalis after 48 hrs; assay type: functional, organism-based
Staphylococcus aureus [7] = test: Antibacterial activity against Staphylococcus aureus CCM 3953 after 24 hrs; assay type: functional, organism-based
Escherichia coli [8] = test: Antibacterial activity against multi-resistant Escherichia coli C/16702 after 24 hrs; assay type: functional, organism-based
Pseudomonas aeruginosa [9] = test: Antibacterial activity against multi-resistant Pseudomonas aeruginosa A/16575 after 24 hrs; assay type: functional, organism-based
A549 = test: Cytostatic activity against human A549 cells after 72 hrs by MTT assay; assay type: functional, cell-based; settings: A549, 72 h; in short: as §2
HepG2 = test: Antiproliferative activity against human HepG2 cells after 72 hrs by XTT assay; assay type: functional, cell-based; settings: HepG2, 72 h
Candida parapsilosis = test: Antifungal activity against Candida parapsilosis after 48 hrs; assay type: functional, organism-based
HCT-116 [10] = test: Cytostatic activity against p53-deficient human HCT116 cells after 72 hrs by MTT assay; assay type: functional, cell-based; settings: HCT-116, 72 h; in short: as §2
[11] = Cytostatic activity against human CEM-DNR-bulk cells after 72 hrs by MTT assay; assay type: functional, cell-based; in short: as §2
[12] = Antiproliferative activity against human HeLaS3 cells after 72 hrs by XTT assay; assay type: functional, cell-based; settings: HeLa S3, 72 h; in short: as §1
K562 [13] = test: Cytostatic activity against human K562 cells after 72 hrs by MTT assay; assay type: functional, cell-based; settings: K562, 72 h; in short: as §2
HCT-116 [14] = test: Cytostatic activity against human HCT116 cells after 72 hrs by MTT assay; assay type: functional, cell-based; settings: HCT-116, 72 h; in short: as §2
Candida albicans = test: Antifungal activity against Candida albicans after 48 hrs; assay type: functional, organism-based
Staphylococcus aureus [15] = test: Antibacterial activity against methicillin-resistant Staphylococcus aureus MRSA 4591 after 24 hrs; assay type: functional, organism-based
[16] = Cytotoxicity against human HuH7 cells infected with Hepatitis C virus subtype 1b; assay type: cell-based, Huh-7
MRC5 = test: Cytostatic activity against human MRC5 cells after 72 hrs by MTT assay; assay type: ADME, cell-based; settings: MRC5, 72 h; in short: as §2
Pichia kudriavzevii = test: Antifungal activity against Candida crusei after 48 hrs; assay type: functional, organism-based
Enterococcus faecalis = test: Antibacterial activity against Enterococcus faecalis CCM 4224 after 24 hrs; assay type: functional, organism-based
Escherichia coli [17] = test: Antibacterial activity against Escherichia coli CCM 3954 after 24 hrs; assay type: functional, organism-based

SMILES | IC50 (CCRF-CEM) [µM] | IC50 (K562 [2]) [µM] | IC50 (BJ) [µM] | Activity [4] | Activity (Pseudomonas aeruginosa [5]) | EC50 (Hepatitis C virus [6]) [µM] | Activity (Candida tropicalis) | Activity (Staphylococcus aureus [7]) | Activity (Escherichia coli [8]) | Activity (Pseudomonas aeruginosa [9]) | IC50 (A549) [µM] | Activity (Candida parapsilosis) | IC50 (HCT-116 [10]) [µM] | IC50 [11] [µM] | IC50 [12] [µM] | IC50 (K562 [13]) [µM] | IC50 (HCT-116 [14]) [µM] | Activity (Candida albicans) | Activity (Staphylococcus aureus [15]) | CC50 [16] [µM] | other results
C#Cc1cn([C@@H]2O[C@H](CO)[C@@H](O)[C@H]2O)c2ncnc(C)c12 | 5.6 | 0.11 | 0.05 | inactive | inactive | 0.23 | inactive | inactive | inactive | inactive | 19.2 | inactive | > 20 | 0.16 | 14.7 | 6.92 | > 20 | inactive | inactive | > 44 | IC50 (HL-60): 1.11 µM; EC50 (Hepatitis C virus [1]): 21.6 µM; CC50 [3]: > 44 µM; IC50 (HepG2): 0.29 µM; IC50 (MRC5): 1.44 µM; Activity (Pichia kudriavzevii): inactive; Activity (Enterococcus faecalis): inactive; Activity (Escherichia coli [17]): inactive
CNc1ncnc2c1ccn2[C@@H]1O[C@H](CO)[C@@H](O)[C@H]1O | > 20 | 0.92 | 91.4 | inactive | inactive | 0.82 | inactive | inactive | inactive | inactive | > 20 | inactive | > 20 | 4.89 | > 20 | > 20 | > 20 | inactive | inactive | > 44 | IC50 (HL-60): 12.8 µM; EC50 (Hepatitis C virus [1]): > 44 µM; CC50 [3]: > 44 µM; IC50 (HepG2): > 20 µM; IC50 (MRC5): 97.8 µM; Activity (Pichia kudriavzevii): inactive; Activity (Enterococcus faecalis): inactive; Activity (Escherichia coli [17]): inactive
C#Cc1cn([C@@H]2O[C@H](CO)[C@@H](O)[C@H]2O)c2nc(N)nc(OC)c12 | > 100 | > 20 | > 100 | inactive | inactive | > 44 | inactive | inactive | inactive | inactive | > 100 | inactive | > 20 | > 20 | > 20 | > 20 | > 20 | inactive | inactive | > 44 | IC50 (HL-60): > 20 µM; EC50 (Hepatitis C virus [1]): > 44 µM; CC50 [3]: > 44 µM; IC50 (HepG2): > 20 µM; IC50 (MRC5): > 100 µM; Activity (Pichia kudriavzevii): inactive; Activity (Enterococcus faecalis): inactive; Activity (Escherichia coli [17]): inactive
CSc1ncnc2c1c(I)cn2[C@@H]1O[C@H](CO)[C@@H](O)[C@H]1O | > 20 | 7.73 | 86.1 | inactive | inactive | 19.2 | inactive | inactive | inactive | inactive | > 20 | inactive | > 20 | > 20 | 0.25 | 10.5 | > 20 | inactive | inactive | > 44 | IC50 (HL-60): 0.05 µM; EC50 (Hepatitis C virus [1]): > 44 µM; CC50 [3]: > 44 µM; IC50 (HepG2): > 20 µM; IC50 (MRC5): > 100 µM; Activity (Pichia kudriavzevii): inactive; Activity (Enterococcus faecalis): inactive; Activity (Escherichia coli [17]): inactive
Nc1ncnc2c1c(-c1ccco1)cn2[C@@H]1O[C@H](CO)[C@@H](O)[C@H]1O | 0.04 | 0.05 | 18.3 | inactive | inactive | > 44 | inactive | inactive | inactive | inactive | 0.03 | inactive | 0.17 | 0.21 | 0.05 | 0.04 | 0.03 | inactive | inactive | > 44 | EC50 (Hepatitis C virus [1]): > 44 µM; CC50 [3]: > 44 µM; IC50 (MRC5): 36.5 µM; Activity (Pichia kudriavzevii): inactive; Activity (Enterococcus faecalis): inactive; Activity (Escherichia coli [17]): inactive
Nc1nc(N)c2c(-c3ccco3)cn([C@@H]3O[C@H](CO)[C@@H](O)[C@H]3O)c2n1 | > 20 | > 20 | > 100 | inactive | inactive | 12.5 | inactive | inactive | inactive | inactive | > 20 | inactive | > 20 | > 20 | > 20 | > 20 | > 20 | inactive | inactive | > 44 | IC50 (HL-60): > 20 µM; IC50 (HepG2): > 20 µM; IC50 (MRC5): > 100 µM; Activity (Pichia kudriavzevii): inactive; Activity (Enterococcus faecalis): inactive; Activity (Escherichia coli [17]): inactive
C#Cc1cn([C@@H]2O[C@H](CO)[C@@H](O)[C@H]2O)c2nc(C)nc(N)c12 | > 20 | 3.29 | > 100 | inactive | inactive | 8 | inactive | inactive | inactive | inactive | > 20 | inactive | > 20 | 12.6 | > 20 | > 20 | > 20 | inactive | inactive | > 44 | IC50 (HL-60): > 20 µM; IC50 (HepG2): > 20 µM; IC50 (MRC5): > 100 µM; Activity (Pichia kudriavzevii): inactive; Activity (Enterococcus faecalis): inactive; Activity (Escherichia coli [17]): inactive
